In brackets after ≈: the same amount, converted by molar mass.
How the values were obtained:
Candida parapsilosis [1] = experiment: Antifungal activity against Candida parapsilosis DSM 11224 after 48 hrs by CLSI broth microdilution method; assay type: functional; details: Lodderomyces parapsilosis, DSM 11224, 48 h
In short: (§1)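 Yeast CLSI broth microdilution (M27-A3). Compounds dissolved in DMSO at 100× the top test concentration, then diluted as serial two-fold dilutions in RPMI 1640 to final 0.125–64. Inoculum was 1.0–1.5 × 10^3 cells mL−1, incubated at 35 °C and read for growth at 48 h. MIC is the lowest concentration giving ≥50% growth inhibition versus growth control. Reported as the median of five replicates and as the geometric mean.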

[2] = system: Trichophyton mentagrophytes; experiment: Antifungal activity against Trichophyton mentagrophytes DSM 4870 after 72 hrs by CLSI broth microdilution method; assay type: functional; details: DSM 4870, 72 h
In short: (§2)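 Dermatophytes tested by CLSI broth microdilution for filamentous fungi (M38-A2). Serial two-fold dilutions of DMSO-dissolved compound in RPMI 1640, final 0.125–64. Inoculum was 0.4–5 × 10^4 CFU mL−1, incubated at 35 °C and read at 72 h. MIC80 is the lowest concentration giving ≥80% growth inhibition versus growth control. Median of five replicates, plus geometric mean.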

Pichia kudriavzevii [3] = experiment: Antifungal activity against Candida krusei PMC 0613 after 48 hrs by CLSI broth microdilution method; assay type: functional; details: PMC 0613, 48 h; in short: as §1
Nannizzia gypsea [4] = experiment: Antifungal activity against Microsporum gypseum DSM 3824 after 72 hrs by CLSI broth microdilution method; assay type: functional; details: DSM 3824, 72 h; in short: as §2
[5] = system: Trichophyton mentagrophytes; experiment: Antifungal activity against Trichophyton mentagrophytes PMC 6509 after 72 hrs by CLSI broth microdilution method; assay type: functional; details: PMC 6509, 72 h; in short: as §2
Cryptococcus neoformans [6] = experiment: Antifungal activity against Cryptococcus neoformans PMC 2123 after 72 hrs by CLSI broth microdilution method; assay type: functional; details: PMC 2123, 72 h
In short: (§3)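 Cryptococcus neoformans tested by CLSI broth microdilution in RPMI 1640, with serial two-fold dilutions from DMSO stocks at 100× the top concentration, final 0.125–64. Inoculum was 1.0–1.5 × 10^3 cells mL−1 at 35 °C, with growth read at 72 h. MIC is the lowest concentration with ≥50% growth inhibition versus control. Median of five replicates, plus geometric mean.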

Cryptococcus neoformans [7] = experiment: Antifungal activity against Cryptococcus neoformans PMC 2111 after 72 hrs by CLSI broth microdilution method; assay type: functional; details: PMC 2111, 72 h; in short: as §3
Candida parapsilosis [8] = experiment: Antifungal activity against Candida parapsilosis ATCC 22019 after 48 hrs by CLSI broth microdilution method; assay type: functional; details: Lodderomyces parapsilosis, ATCC 22019, 48 h; in short: as §1
Cryptococcus neoformans [9] = experiment: Antifungal activity against Cryptococcus neoformans DSM 11959 after 72 hrs by CLSI broth microdilution method; assay type: functional; details: DSM 11959, 72 h; in short: as §3
Cryptococcus neoformans [10] = experiment: Antifungal activity against Cryptococcus neoformans PMC 2115 after 72 hrs by CLSI broth microdilution method; assay type: functional; details: PMC 2115, 72 h; in short: as §3
Nannizzia gypsea [11] = experiment: Antifungal activity against Microsporum gypseum PMC 7331 after 72 hrs by CLSI broth microdilution method; assay type: functional; details: PMC 7331, 72 h; in short: as §2
Candida albicans [12] = experiment: Antifungal activity against Candida albicans ATCC 90028 after 48 hrs by CLSI broth microdilution method; assay type: functional; details: ATCC 90028, 48 h; in short: as §1
Candida albicans [13] = experiment: Antifungal activity against Candida albicans ATCC 76615 after 48 hrs by CLSI broth microdilution method; assay type: functional; details: ATCC 76615, 48 h; in short: as §1
Candida tropicalis [14] = experiment: Antifungal activity against Candida tropicalis PMC 0910 after 48 hrs by CLSI broth microdilution method; assay type: functional; details: PMC 0910, 48 h; in short: as §1
[15] = system: Trichophyton mentagrophytes; experiment: Antifungal activity against Trichophyton mentagrophytes PMC 6531 after 72 hrs by CLSI broth microdilution method; assay type: functional; details: PMC 6531, 72 h; in short: as §2
[16] = system: Trichophyton mentagrophytes; experiment: Antifungal activity against Trichophyton mentagrophytes PMC 6552 after 72 hrs by CLSI broth microdilution method; assay type: functional; details: PMC 6552, 72 h; in short: as §2
[17] = Cytotoxicity against human A549 cells after 48 hrs by MTT assay; assay type: cell-based
In short: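 A549 cells (ATCC CCL-185) seeded at 2 × 10^4/well in phenol-red-free RPMI 1640 with 10% FBS, L-glutamine, penicillin and streptomycin, at 37 °C and 5% CO2. Exposed 48 h to DMSO-dissolved compounds (final 16–256; at least five concentrations, triplicate). MTT added for 3–4 h, crystals solubilized, OD read at 570 nm. CC50 taken versus the DMSO control. Mean ± SD of two independent experiments.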

Cryptococcus neoformans [18] = experiment: Antifungal activity against Cryptococcus neoformans PMC 2103 after 72 hrs by CLSI broth microdilution method; assay type: functional; details: PMC 2103, 72 h; in short: as §3
Cryptococcus neoformans [19] = experiment: Antifungal activity against Cryptococcus neoformans PMC 2102 after 72 hrs by CLSI broth microdilution method; assay type: functional; details: PMC 2102, 72 h; in short: as §3
Candida albicans [20] = experiment: Antifungal activity against Candida albicans ATCC 3153 after 48 hrs by CLSI broth microdilution method; assay type: functional; details: ATCC 3153, 48 h; in short: as §1
Nakaseomyces glabratus [21] = experiment: Antifungal activity against Candida glabrata PMC 0807 after 48 hrs by CLSI broth microdilution method; assay type: functional; details: PMC 0807, 48 h; in short: as §1
Pichia kudriavzevii [22] = experiment: Antifungal activity against Candida krusei DSM 6128 after 48 hrs by CLSI broth microdilution method; assay type: functional; details: DSM 6128, 48 h; in short: as §1
[23] = system: Trichophyton mentagrophytes; experiment: Antifungal activity against Trichophyton mentagrophytes PMC 6515 after 72 hrs by CLSI broth microdilution method; assay type: functional; details: PMC 6515, 72 h; in short: as §2
Candida albicans [24] = experiment: Antifungal activity against Candida albicans ATCC 10261 after 48 hrs by CLSI broth microdilution method; assay type: functional; details: ATCC 10261, 48 h; in short: as §1
Candida tropicalis [25] = experiment: Antifungal activity against Candida tropicalis DSM 11953 after 48 hrs by CLSI broth microdilution method; assay type: functional; details: DSM 11953, 48 h; in short: as §1
Candida albicans [26] = experiment: Antifungal activity against Candida albicans ATCC 10231 after 48 hrs by CLSI broth microdilution method; assay type: functional; details: ATCC 10231, 48 h; in short: as §1
Candida albicans [27] = experiment: Antifungal activity against Candida albicans PMC 1011 after 48 hrs by CLSI broth microdilution method; assay type: functional; details: PMC 1011, 48 h; in short: as §1
Nannizzia gypsea [28] = experiment: Antifungal activity against Microsporum gypseum PMC 7303 after 72 hrs by CLSI broth microdilution method; assay type: functional; details: PMC 7303, 72 h; in short: as §2
[29] = system: Trichophyton mentagrophytes; experiment: Antifungal activity against Trichophyton mentagrophytes PMC 6503 after 72 hrs by CLSI broth microdilution method; assay type: functional; details: PMC 6503, 72 h; in short: as §2
Cryptococcus neoformans [30] = experiment: Antifungal activity against Cryptococcus neoformans PMC 2136 after 72 hrs by CLSI broth microdilution method; assay type: functional; details: PMC 2136, 72 h; in short: as §3
Candida albicans [31] = experiment: Antifungal activity against Candida albicans ATCC 20891 after 48 hrs by CLSI broth microdilution method; assay type: functional; details: ATCC 20891, 48 h; in short: as §1
Candida albicans [32] = experiment: Antifungal activity against Candida albicans ATCC 24433 after 48 hrs by CLSI broth microdilution method; assay type: functional; details: ATCC 24433, 48 h; in short: as §1
Nakaseomyces glabratus [33] = experiment: Antifungal activity against Candida glabrata PMC 0805 after 48 hrs by CLSI broth microdilution method; assay type: functional; details: PMC 0805, 48 h; in short: as §1
Cryptococcus neoformans [34] = experiment: Antifungal activity against Cryptococcus neoformans PMC 2107 after 72 hrs by CLSI broth microdilution method; assay type: functional; details: PMC 2107, 72 h; in short: as §3

Structure (SMILES): O=C(OC(Cn1ccnc1)c1ccc(F)cc1)N1CCN(c2ccc(Cl)cc2)CC1 (centres undefined)
- MIC50 (Candida parapsilosis [1]): 0.25 µg/mL (≈ 0.583 µM)
- MIC80 [2]: 16 µg/mL (≈ 37.3 µM)
- MIC50 (Pichia kudriavzevii [3]): 1 µg/mL (≈ 2.33 µM)
- MIC80 (Nannizzia gypsea [4]): 16 µg/mL (≈ 37.3 µM)
- MIC80 [5]: 16 µg/mL (≈ 37.3 µM)
- MIC50 (Cryptococcus neoformans [6]): 4 µg/mL (≈ 9.33 µM)
- MIC50 (Cryptococcus neoformans [7]): 4 µg/mL (≈ 9.33 µM)
- MIC50 (Candida parapsilosis [8]): 2 µg/mL (≈ 4.66 µM)
- MIC50 (Cryptococcus neoformans [9]): 4 µg/mL (≈ 9.33 µM)
- MIC50 (Cryptococcus neoformans [10]): 4 µg/mL (≈ 9.33 µM)
- MIC80 (Nannizzia gypsea [11]): 4 µg/mL (≈ 9.33 µM)
- MIC50 (Candida albicans [12]): 0.5 µg/mL (≈ 1.17 µM)
- MIC50 (Candida albicans [13]): 8 µg/mL (≈ 18.7 µM)
- MIC50 (Candida tropicalis [14]): 2 µg/mL (≈ 4.66 µM)
- MIC80 [15]: 8 µg/mL (≈ 18.7 µM)
- MIC80 [16]: 32 µg/mL (≈ 74.6 µM)
- CC50 at 48 h [17]: 78.4 µg/mL (≈ 183 µM)
- MIC50 (Cryptococcus neoformans [18]): 2 µg/mL (≈ 4.66 µM)
- MIC50 (Cryptococcus neoformans [19]): 4 µg/mL (≈ 9.33 µM)
- MIC50 (Candida albicans [20]): 8 µg/mL (≈ 18.7 µM)
- MIC50 (Nakaseomyces glabratus [21]): 8 µg/mL (≈ 18.7 µM)
- MIC50 (Pichia kudriavzevii [22]): 8 µg/mL (≈ 18.7 µM)
- MIC80 [23]: 8 µg/mL (≈ 18.7 µM)
- MIC50 (Candida albicans [24]): 1 µg/mL (≈ 2.33 µM)
- MIC50 (Candida tropicalis [25]): 2 µg/mL (≈ 4.66 µM)
- MIC50 (Candida albicans [26]): 2 µg/mL (≈ 4.66 µM)
- MIC50 (Candida albicans [27]): 0.5 µg/mL (≈ 1.17 µM)
- MIC80 (Nannizzia gypsea [28]): 16 µg/mL (≈ 37.3 µM)
- MIC80 [29]: 16 µg/mL (≈ 37.3 µM)
- MIC50 (Cryptococcus neoformans [30]): 4 µg/mL (≈ 9.33 µM)
- MIC50 (Candida albicans [31]): 0.5 µg/mL (≈ 1.17 µM)
- MIC50 (Candida albicans [32]): 4 µg/mL (≈ 9.33 µM)
- MIC50 (Nakaseomyces glabratus [33]): 2 µg/mL (≈ 4.66 µM)
- MIC50 (Cryptococcus neoformans [34]): 1 µg/mL (≈ 2.33 µM)

From ChEMBL document CHEMBL3286116, “Synthesis, biological evaluation and structure-activity correlation study of a series of imidazol-based compounds as Candida albicans inhibitors” (Eur J Med Chem, 2014)
